Values belong to the compound of their own block, whether it stands above or below them.
Tests used:
in vivo [1] = conditions: Sprague-Dawley, rat, plasma, 10 mg/kg
in vivo [2] = conditions: BALB/c, mouse, plasma, iv, 10 mg/kg
in vivo [3] = conditions: Sprague-Dawley, rat, 10 mg/kg
Mus musculus [4] = assay: Cmax in BALB/c mouse at 20 mg/kg, po normalized to 10 mg/kg after 15 mins; format: ADME, organism-based; design: dose 20 mg/kg, route oral; conditions: in vivo
in vivo [5] = conditions: Sprague-Dawley, rat, 10 mg/kg; remark: listed apart in the source
Mus musculus [6] = organism: Mus musculus; conditions: in vivo, 5 mg/kg
Mus musculus [7] = organism: Mus musculus; conditions: in vivo, 10 mg/kg
Rattus norvegicus [8] = assay: Cmax in Sprague-Dawley rat at 10 mg/kg, iv; conditions: in vivo
Mus musculus [9] = assay: AUC in BALB/c mouse at 20 mg/kg, po normalized to 10 mg/kg; format: ADME, organism-based, Plasma; conditions: in vivo
in vivo [10] = conditions: BALB/c, mouse, 5 mg/kg
[11] = AUC in Sprague-Dawley rat 10 mg/kg, po; format: ADME, organism-based; design: dose 10 mg/kg, route oral; conditions: plasma
Method in brief: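 Male Sprague–Dawley rats, 6 weeks old, fasted 18 h, 3–4 per group. Oral dose 10 mg/5 ml/kg in 0.5% methylcellulose. Blood (0.4 ml) drawn at 0.25, 0.5, 1, 2 and 6 h. Plasma held at −20 °C, drug measured by LC/MS/MS, and PK parameters derived by non-compartmental analysis.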

in vivo [12] = conditions: Sprague-Dawley, rat, blood, 10 mg/kg
physchem = conditions: octanol/water
in vivo [13] = conditions: BALB/c, mouse, serum, 10 mg/kg
in vivo [14] = conditions: Sprague-Dawley, rat, plasma, iv, 10 mg/kg
in vivo [15] = conditions: BALB/c, mouse, serum, 50 mg/kg
in vivo [16] = conditions: beagle, dog, po, 2 mg/kg
Mus musculus [17] = assay: Cmax in BALB/c mouse at 10 mg/kg, po after 15 mins; format: ADME, organism-based; design: dose 10 mg/kg, route oral; conditions: in vivo
Method in brief: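 Female BALB/c mice, 8 weeks old, 4 per group. Dosed orally at 10 mg/1 ml/kg in 0.5% CMC. Drug level estimated by adding serum (0.01–10% final) to a Eu-VCAM-1/Fc binding assay on CHO-K1 cells expressing human VLA-4.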

in vivo [18] = conditions: beagle, dog, 1 mg/kg
in vivo [19] = conditions: beagle, dog, plasma, iv, 1 mg/kg
Canis familiaris [20] = organism: Canis familiaris; conditions: dog, in vivo, po, 1 mg/kg
Rattus norvegicus [21] = organism: Rattus norvegicus; conditions: in vivo, 10 mg/kg
in vivo [22] = conditions: BALB/c, mouse, 5 mg/kg; remark: listed apart in the source
in vivo [23] = conditions: BALB/c, mouse, plasma, 10 mg/kg
[24] = AUC in BALB/c mouse at 10 mg/kg, po; format: ADME, organism-based; design: dose 10 mg/kg, route oral; conditions: plasma
in vivo [25] = conditions: BALB/c, mouse, 10 mg/kg
Canis familiaris [26] = organism: Canis familiaris; conditions: dog, in vivo, po, 1 mg/kg; remark: listed apart in the source
[27] = AUC in Beagle dog at 1 mg/kg, po; format: ADME, organism-based, Canis lupus familiaris; design: dose 1 mg/kg, route oral; conditions: plasma

clearance (in vivo [1]): 11.3 mL/min/kg | AUC (in vivo [2]): 5260 ng·h/mL | bioavailability (in vivo [3]): 34% | Cmax (Mus musculus [4]): 391 ng/mL | Vd (in vivo [5]): 0.29 L/kg | MRT (Mus musculus [6]): 2.3 h | Vdss (Mus musculus [7]): 0.67 L/kg | Cmax (Rattus norvegicus [8]): 6700 ng/mL | AUC (Mus musculus [9]): 1095 ng·h/mL | bioavailability (in vivo [10]): 21% | AUC [11]: 5230 ng·h/mL | MRT (in vivo [12]): 2 h | logD (physchem): 1.64 | concentration at […] (in vivo [13]): 693 ng/mL | AUC (in vivo [14]): 15600 ng·h/mL
Compound: Cc1cc(CC(=O)N2C[C@@H](F)C[C@H]2COc2ccc(C(=O)O)cc2)ccc1NC(=O)Nc1ccccc1Br

logD (physchem): 2.17 | concentration at […] (in vivo [13]): 1880 ng/mL
Compound: O=C(Nc1ccccc1Cl)Nc1ccc(CC(=O)N2C[C@@H](F)C[C@H]2COc2ccc(C(=O)O)cc2)cc1Br

logD (physchem): 2.34 | concentration at […] (in vivo [13]): 2160 ng/mL
Compound: O=C(Nc1ccc(CC(=O)N2C[C@@H](F)C[C@H]2COc2ccc(C(=O)O)cc2)cc1Cl)Nc1ccccc1Br

logD (physchem): 1.69 | concentration at […] (in vivo [13]): 472 ng/mL
Compound: Cc1cc(CC(=O)N2C[C@@H](F)C[C@H]2COc2ccc(C(=O)O)cc2)ccc1NC(=O)Nc1ccccc1Cl

concentration at 0.5 h (in vivo [15]): 142 ng/mL | logD (physchem): 1.87
Compound: COc1cc(CC(=O)N2C[C@@H](F)C[C@H]2COc2ccc(C(=O)O)cc2)ccc1NC(=O)Nc1ccccc1Cl

Compound: Cc1ccccc1NC(=O)Nc1ccc(CC(=O)N2C[C@@H](F)C[C@H]2COc2ccc(C(=O)O)cc2)cc1Cl
bioavailability (in vivo [16]): 55% | AUC (in vivo [2]): 8900 ng·h/mL | bioavailability (in vivo [3]): 36% | Vd (in vivo [5]): 0.24 L/kg | Cmax (Mus musculus [17]): 2250 ng/mL | Cmax (Rattus norvegicus [8]): 13000 ng/mL | MRT (in vivo [18]): 1.6 h | AUC (in vivo [19]): 5680 ng·h/mL | Vdss (Canis familiaris [20]): 0.14 L/kg | clearance (Rattus norvegicus [21]): 5.2 mL/min/kg | MRT (in vivo [22]): 1.2 h | clearance (in vivo [23]): 18.5 mL/min/kg | AUC [24]: 2540 ng·h/mL | bioavailability (in vivo [10]): 28% | AUC [11]: 11500 ng·h/mL | Vd (in vivo [25]): 0.33 L/kg | Cmax (Canis familiaris [26]): 2370 ng/mL | MRT (in vivo [12]): 1.7 h | logD (physchem): 1.61 | concentration at […] (in vivo [13]): 3660 ng/mL | AUC [27]: 3120 ng·h/mL | AUC (in vivo [14]): 31900 ng·h/mL

logD (physchem): 1.09 | concentration at […] (in vivo [13]): 368 ng/mL
Compound: Cc1ccccc1NC(=O)Nc1ccc(CC(=O)N2C[C@@H](F)C[C@H]2COc2ccc(C(=O)O)cc2)cc1C
